Measurements as given in ChEMBL document CHEMBL4665832, “Benzylidene thiazolidinediones: Synthesis, in vitro investigations of antiproliferative mechanisms and in vivo efficacy determination in combination with Imatinib” (Bioorg Med Chem Lett, 2020).

Legend:
K562 [1] = assay: Antiproliferative activity against human K562 cells assessed as cell growth inhibition; format: functional
How it was run: (§1)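 Cell lines screened for growth inhibition and GI₅₀ derived. Each value is the mean of 3 independent experiments.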

MCF7 = assay: Antiproliferative activity against human MCF7 cells assessed as cell growth inhibition; format: functional; how it was run: as §1
[2] = Antiproliferative activity against human GURAV cells assessed as cell growth inhibition; format: functional; how it was run: as §1
PC-3 = assay: Antiproliferative activity against human PC-3 cells assessed as cell growth inhibition; format: functional; how it was run: as §1
KB = assay: Antiproliferative activity against human KB cells assessed as cell growth inhibition; format: functional; how it was run: as §1
HOP-62 = assay: Antiproliferative activity against human HOP-62 cells assessed as cell growth inhibition; format: functional; how it was run: as §1
[3] = Cytotoxicity against hepatocytes (unknown origin) assessed as cell growth by MTT assay relative to control; format: cell-based, Hepatocyte; design: concentration or dose not given beside the values
NCI-H226 = assay: Antiproliferative activity against human NCI-H226 cells assessed as cell growth inhibition; format: functional; how it was run: as §1
A549 = assay: Antiproliferative activity against human A549 cells assessed as cell growth inhibition; format: functional; how it was run: as §1
K562 [4] = assay: Anticancer activity against human K562 cells assessed as cell growth inhibition at 1 uM by MTT assay relative to control; format: functional; details: read-out: GI
How it was run: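 K562 cells given imatinib 1 µM or test compound 1 µM alone, or imatinib 1 µM plus test compound 1 µM. Proliferation read by MTT assay and expressed as % inhibition.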

Jurkat = assay: Antiproliferative activity against human Jurkat cells assessed as cell growth inhibition; format: functional; how it was run: as §1
MOLT-4 = assay: Antiproliferative activity against human MOLT-4 cells assessed as cell growth inhibition; format: functional; how it was run: as §1
HL-60 = assay: Antiproliferative activity against human HL-60 cells assessed as cell growth inhibition; format: functional; how it was run: as §1
U-937 = assay: Antiproliferative activity against human U-937 cells assessed as cell growth inhibition; format: functional; how it was run: as §1

Compound	GI50 (K562 [1])	GI50 (MCF7)	GI50 [2]	GI50 (PC-3)	GI50 (KB)	GI50 (HOP-62)	viability [3]	GI50 (NCI-H226)	GI50 (A549)	inhibition of growth at 1 µM (K562 [4])	GI50 (Jurkat)	GI50 (MOLT-4)	GI50 (HL-60)	GI50 (U-937)
Cc1ccc(NC(=O)COc2ccc(/C=C3\SC(=O)NC3=O)cc2)cc1Cl	19.6 µM	61.8 µM	71.4 µM	> 100 µM	99.6 µM	> 100 µM	> 70%	–	–	–	–	–	–	–
Cc1cnc(NC(=O)COc2ccc(/C=C3\SC(=O)NC3=O)cc2)s1	–	–	–	–	–	–	> 70%	57.8 µM	88.7 µM	–	–	–	–	–
O=C(COc1ccc(/C=C2\SC(=O)NC2=O)cc1)Nc1ccc(Br)cc1	23.4 µM	55.1 µM	54.4 µM	86.6 µM	32.1 µM	45.4 µM	> 70%	–	–	–	–	–	–	–
Cc1cc(NC(=O)COc2ccc(/C=C3\SC(=O)NC3=O)cc2)no1	–	–	–	–	–	–	> 70%	–	–	–	–	–	–	–
Cc1ccc(NC(=O)c2ccc(CN3CCN(C)CC3)cc2)cc1Nc1nccc(-c2cccnc2)n1 [IMATINIB]	–	–	–	–	–	–	–	–	–	71%	–	–	–	–
CCc1ccc(CCOc2ccc(CC3SC(=O)NC3=O)cc2)nc1 (stereo unspecified) [PIOGLITAZONE]	40.1 µM	–	–	–	–	–	–	–	–	–	–	–	–	–
O=C(COc1ccc(/C=C2\SC(=O)NC2=O)cc1)Nc1ccc(F)cc1	9.6 µM	54.6 µM	56.8 µM	> 100 µM	> 100 µM	68 µM	> 70%	–	–	–	59.9 µM	53.5 µM	61.1 µM	63.9 µM
O=C(COc1ccc(/C=C2\SC(=O)NC2=O)cc1)Nc1nc2ccccc2s1	–	–	–	–	–	–	> 70%	26.5 µM	46.9 µM	–	–	–	–	–
O=C(COc1ccc(/C=C2\SC(=O)NC2=O)cc1)Nc1c(Cl)cccc1Cl	6.7 µM	61.7 µM	56.8 µM	> 100 µM	> 100 µM	> 100 µM	> 70%	–	–	–	21.9 µM	> 100 µM	97.6 µM	60 µM
Cc1cccc2sc(NC(=O)COc3ccc(/C=C4\SC(=O)NC4=O)cc3)nc12	45.8 µM	61.2 µM	58.7 µM	> 100 µM	> 100 µM	> 100 µM	> 70%	–	–	–	–	–	–	–
O=C(COc1ccc(/C=C2\SC(=O)NC2=O)cc1)Nc1ccc(C(F)(F)F)cc1Cl	16.3 µM	67.4 µM	99.3 µM	> 100 µM	78.6 µM	> 100 µM	> 70%	–	–	–	–	–	–	–
Cc1c(NC(=O)COc2ccc(/C=C3\SC(=O)NC3=O)cc2)c(=O)n(-c2ccccc2)n1C	–	–	–	–	–	–	> 70%	–	–	–	–	–	–	–
O=C1NC(=O)/C(=C/c2ccc(OCC(=O)N3c4ccccc4Sc4ccccc43)cc2)S1	–	–	–	–	–	–	> 70%	82.1 µM	> 100 µM	–	–	–	–	–
O=C(COc1ccc(/C=C2\SC(=O)NC2=O)cc1)Nc1cccc([N+](=O)[O-])c1	20.5 µM	58.5 µM	71.5 µM	> 100 µM	> 100 µM	> 100 µM	> 70%	–	–	–	–	–	–	–
O=C(COc1ccc(/C=C2\SC(=O)NC2=O)cc1)Nc1ccccc1	17.6 µM	74.5 µM	57 µM	> 100 µM	> 100 µM	> 100 µM	> 70%	–	–	–	–	–	–	–
O=C(COc1ccc(/C=C2\SC(=O)NC2=O)cc1)Nc1ncc([N+](=O)[O-])s1	–	–	–	–	–	–	> 70%	–	–	–	–	–	–	–
O=C(COc1ccc(/C=C2\SC(=O)NC2=O)cc1)Nc1ccc([N+](=O)[O-])cc1	29.5 µM	72.5 µM	> 100 µM	> 100 µM	> 100 µM	> 100 µM	> 70%	–	–	–	–	–	–	–
Cc1cccc(NC(=O)COc2ccc(/C=C3\SC(=O)NC3=O)cc2)n1	10.7 µM	28.3 µM	60.9 µM	58.3 µM	75 µM	81.4 µM	> 70%	–	–	–	–	–	–	–
O=C(COc1ccc(/C=C2\SC(=O)NC2=O)cc1)Nc1ccc(Cl)cc1	7.4 µM	51.1 µM	35.6 µM	83.4 µM	50.3 µM	36.1 µM	> 70%	–	–	–	> 100 µM	42.7 µM	52.4 µM	46.3 µM
Cc1cc(Br)ccc1NC(=O)COc1ccc(/C=C2\SC(=O)NC2=O)cc1	20.7 µM	66.8 µM	69.7 µM	> 100 µM	> 100 µM	> 100 µM	> 70%	–	–	–	–	–	–	–
CCCCC1=NC2(CCCC2)C(=O)N1NC(=O)COc1ccc(/C=C2\SC(=O)NC2=O)cc1	–	–	–	–	–	–	> 70%	–	–	–	–	–	–	–
O=C(COc1ccc(/C=C2\SC(=O)NC2=O)cc1)Nc1ccccn1	–	–	–	–	–	–	> 70%	–	–	–	–	–	–	–
COc1cccc2c1C(=O)c1c(O)c3c(c(O)c1C2=O)C[C@@](O)(C(=O)CO)C[C@@H]3O[C@H]1C[C@H](N)[C@H](O)[C@H](C)O1 [DOXORUBICIN]	< 0.1 µM	< 0.1 µM	< 0.1 µM	< 0.1 µM	< 0.1 µM	< 0.1 µM	–	–	–	–	–	–	–	–
O=C1NC(=O)/C(=C/c2ccc(OCC(=O)N3C(=O)c4ccccc4S3(=O)=O)cc2)S1	–	–	–	–	–	–	> 70%	–	–	–	–	–	–	–
O=C(COc1ccc(/C=C2\SC(=O)NC2=O)cc1)Nc1c(F)cc(Br)cc1F	23.1 µM	57.3 µM	64.1 µM	> 100 µM	> 100 µM	75.2 µM	> 70%	–	–	–	–	–	–	–
